{"source": "ChEMBL document CHEMBL1122607", "about": "“Heterocyclic analogues of chlorcyclizine with potent hypolipidemic activity” (J Med Chem, 1984)", "data": [{"system": "Rattus norvegicus", "test": "Minimum effective dose (MED) is the dose (mg/kg)that cause significant reduction in serum cholesterol of 30% compared to concurrent controls.", "format": "functional", "parameters": "unit: mg/kg", "conditions": "not given", "how_it_was_run": "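MED was calculated from the log dose/response curve as the dose giving a statistically significant 30% fall in serum cholesterol versus concurrent controls. Measured in the 3-day oral cholesterol-fed rat screen, or in a 2-week test: groups of eight young male Wistar rats on cholesterol/cholic acid-supplemented or normal diet, dosed orally by gavage daily for 14 days, vehicle 0.5% tragacanth mucilage.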", "values": [{"smiles": "Cc1cnsc1C(c1ccccc1Cl)N1CCN(C)CC1", "note": "(stereo not given)", "MED": 20}, {"smiles": "Cc1cc(C(c2ccc(C(C)C)cc2)N2CCN(CCO)CC2)sn1", "note": "(stereo not given)", "MED": 15}, {"smiles": "CC(C)c1ccc(C(c2ccns2)N2CCN(CCO)CC2)cc1", "note": "(stereo not given)", "MED": 5}, {"smiles": "Cc1cnsc1C(c1ccc(CC(C)C)cc1)N1CCN(CCO)CC1", "note": "(stereo not given)", "MED": 6}, {"smiles": "CN1CCN(C(c2ccccc2)c2ccc(Cl)cc2)CC1", "note": "(stereo not given) [CHLORCYCLIZINE]", "MED": 15}, {"smiles": "CCOC(=O)C(C)(C)Oc1ccc(Cl)cc1", "note": "[CLOFIBRATE]", "MED": 200}, {"smiles": "CC(C)OC(=O)C(C)(C)Oc1ccc(C(=O)c2ccc(Cl)cc2)cc1", "note": "[FENOFIBRATE]", "MED": 200}, {"smiles": "O=C(O)c1cccnc1", "note": "[NIACIN]", "MED": 400}]}, {"system": "Rattus norvegicus", "test": "Hypolipidemic activity was measured as reduction in rat serum cholesterol after oral administration in male Wistar rats at 100 mg / (kg day)", "format": "functional", "conditions": "not given", "how_it_was_run": "(§1)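 Cholesterol-fed rats given the test compound orally by gavage on the last 3 days, with controls receiving vehicle (0.5% tragacanth mucilage). After overnight starvation, rats were killed under CO2 3 h after the last dose and bled by cardiac puncture. Serum cholesterol and triglyceride were measured by autoanalyzer and expressed as percentage reduction from control levels, with Student's t test.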", "units": {"Reduction": "%"}, "values": [{"smiles": "Cc1cc(C(OCCN2CCCC2)c2ccc(C(C)C)cc2)sn1", "note": "(stereo not given)", "Reduction": 30}, {"smiles": "Cc1ccccc1C(c1nccn1C)N1CCN(C)CC1", "note": "(stereo not given)", "Reduction": 5}, {"smiles": "CCOC(=O)N1CCN(C(c2ccc(C(C)C)cc2)c2cc(C)ns2)CC1", "note": "(stereo not given)", "Reduction": 10}, {"smiles": "Cc1cc(C(c2ccc(C(C)(C)C)cc2)N2CCN(C)CC2)sn1", "note": "(stereo not given)", "Reduction": 25}, {"smiles": "Cc1cc(C(c2cccc(C(F)(F)F)c2)N2CCN(C)CC2)sn1", "note": "(stereo not given)", "Reduction": 8}, {"smiles": "Cc1cc(C(c2ccc(C(C)C)cc2)N2CCOCC2)sn1", "note": "(stereo not given)", "Reduction": 7}, {"smiles": "CCOc1ccccc1C(c1cc(C)ns1)N1CCN(C)CC1", "note": "(stereo not given)", "Reduction": 25}, {"smiles": "Cc1cc(C(Nc2cccnc2)c2ccc(C(C)C)cc2)sn1", "note": "(stereo not given)", "Reduction": 16}, {"smiles": "Cc1ccc(C(c2cc(C)ns2)N2CCN(C)CC2)cc1", "note": "(stereo not given)", "Reduction": 9}, {"smiles": "Cc1cc(C(c2ccc(C)c(C)c2)N2CCN(C)CC2)sn1", "note": "(stereo not given)", "Reduction": 11}, {"smiles": "Cc1cc(C(c2ccc(C(C)C)cc2)N2CC(C)NC(C)C2)sn1", "note": "(stereo not given)", "Reduction": 16}, {"smiles": "Cc1cc(C(c2ccc(F)cc2)N2CCN(C)CC2)sn1", "note": "(stereo not given)", "Reduction": 11}, {"smiles": "Cc1cc(C(c2ccc(C(C)C)cc2)N2CCN(S(C)(=O)=O)CC2)sn1", "note": "(stereo not given)", "Reduction": 19}, {"smiles": "Cc1cc(C(c2ccc(C(C)C)cc2)N2CCN(C(=O)c3ccccc3)CC2)sn1", "note": "(stereo not given)", "Reduction": 26}, {"smiles": "Cc1cc(C(c2cccc([N+](=O)[O-])c2)N2CCN(C)CC2)sn1", "note": "(stereo not given)", "Reduction": 2}, {"smiles": "Cc1cc(C(c2ccc(OCc3ccccc3)cc2)N2CCN(C)CC2)sn1", "note": "(stereo not given)", "Reduction": 11}]}, {"system": "Rattus norvegicus", "test": "Hypolipidemic activity was measured as reduction in rat serum cholesterol after oral administration in male Wistar rats at 100 mg/(kg day)", "format": "functional", "conditions": "not given", "how_it_was_run": "as §1", "units": {"Reduction": "%"}, "values": [{"smiles": "Cc1cnsc1C(c1ccccc1Cl)N1CCN(C)CC1", "note": "(stereo not given)", "Reduction": 80}, {"smiles": "Cc1cc(C(c2ccc(C(C)C)cc2)N2CCN(CCO)CC2)sn1", "note": "(stereo not given)", "Reduction": 73}, {"smiles": "CC(C)c1ccc(C(c2ccns2)N2CCN(CCO)CC2)cc1", "note": "(stereo not given)", "Reduction": 74}, {"smiles": "Cc1cnsc1C(c1ccc(CC(C)C)cc1)N1CCN(CCO)CC1", "note": "(stereo not given)", "Reduction": 85}]}, {"system": "Rattus norvegicus", "test": "Hypolipidemic activity was measured as reduction in rat serum cholesterol after oral administration in male Wistar rats at 30 mg / (kg day)", "format": "functional", "conditions": "not given", "how_it_was_run": "as §1", "units": {"Reduction": "%"}, "values": [{"smiles": "Cc1cnsc1C(c1ccccc1Cl)N1CCN(C)CC1", "note": "(stereo not given)", "Reduction": 44}, {"smiles": "Cc1cc(C(c2ccc(C(C)C)cc2)N2CCN(CCO)CC2)sn1", "note": "(stereo not given)", "Reduction": 67}, {"smiles": "CC(C)c1ccc(C(c2ccns2)N2CCN(CCO)CC2)cc1", "note": "(stereo not given)", "Reduction": 80}, {"smiles": "Cc1cnsc1C(c1ccc(CC(C)C)cc1)N1CCN(CCO)CC1", "note": "(stereo not given)", "Reduction": 86}]}, {"system": "Rattus norvegicus", "test": "Hypolipidemic activity was measured as reduction in rat serum triglyceride after oral administration in male Wistar rats at 10 mg / (kg day)", "format": "functional", "conditions": "not given", "how_it_was_run": "as §1", "units": {"Reduction": "%"}, "values": [{"smiles": "Cc1cnsc1C(c1ccccc1Cl)N1CCN(C)CC1", "note": "(stereo not given)", "Reduction": 1}, {"smiles": "Cc1cc(C(c2ccc(C(C)C)cc2)N2CCN(CCO)CC2)sn1", "note": "(stereo not given)", "Reduction": 0}, {"smiles": "Cc1cnsc1C(c1ccc(CC(C)C)cc1)N1CCN(CCO)CC1", "note": "(stereo not given)", "Reduction": 48}]}, {"system": "Rattus norvegicus", "test": "Hypolipidemic activity was measured as reduction in rat serum triglyceride after oral administration in male Wistar rats at 30 mg / (kg day)", "format": "functional", "conditions": "not given", "how_it_was_run": "as §1", "units": {"Reduction": "%"}, "values": [{"smiles": "Cc1cnsc1C(c1ccccc1Cl)N1CCN(C)CC1", "note": "(stereo not given)", "Reduction": 10}, {"smiles": "Cc1cc(C(c2ccc(C(C)C)cc2)N2CCN(CCO)CC2)sn1", "note": "(stereo not given)", "Reduction": 14}, {"smiles": "CC(C)c1ccc(C(c2ccns2)N2CCN(CCO)CC2)cc1", "note": "(stereo not given)", "Reduction": 49}, {"smiles": "Cc1cnsc1C(c1ccc(CC(C)C)cc1)N1CCN(CCO)CC1", "note": "(stereo not given)", "Reduction": 81}]}, {"system": "Rattus norvegicus", "test": "Hypolipidemic activity was measured as reduction in rat serum cholesterol after oral administration in male Wistar rats at 10 mg / (kg day)", "format": "functional", "conditions": "not given", "how_it_was_run": "as §1", "units": {"Reduction": "%"}, "values": [{"smiles": "Cc1cnsc1C(c1ccccc1Cl)N1CCN(C)CC1", "note": "(stereo not given)", "Reduction": 16}, {"smiles": "Cc1cc(C(c2ccc(C(C)C)cc2)N2CCN(CCO)CC2)sn1", "note": "(stereo not given)", "Reduction": 23}, {"smiles": "Cc1cnsc1C(c1ccc(CC(C)C)cc1)N1CCN(CCO)CC1", "note": "(stereo not given)", "Reduction": 48}]}, {"system": "not listed separately", "test": "The therapeutic safety margin (TSM) is the ratio of the minimum lethal dose (mg/kg)to the MED", "format": "ADME, organism-based", "conditions": "in vivo", "how_it_was_run": "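Young male Wistar rats, eight per group, on cholesterol/cholic acid-supplemented or normal diet; graded oral gavage doses daily for 14 days; vehicle controls (0.5% tragacanth mucilage). Mortalities recorded to give the minimum lethal daily dose. After overnight fasting, serum cholesterol assayed by autoanalyzer. MED is the dose giving a significant (t test) 30% cholesterol fall, from the log dose/response curve. TSM = minimum lethal dose/MED.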", "values": [{"smiles": "Cc1cnsc1C(c1ccccc1Cl)N1CCN(C)CC1", "note": "(stereo not given)", "therapeutic safety margin (minimum lethal dose / MED)": "< 20"}, {"smiles": "Cc1cc(C(c2ccc(C(C)C)cc2)N2CCN(CCO)CC2)sn1", "note": "(stereo not given)", "therapeutic safety margin (minimum lethal dose / MED)": 20}, {"smiles": "CC(C)c1ccc(C(c2ccns2)N2CCN(CCO)CC2)cc1", "note": "(stereo not given)", "therapeutic safety margin (minimum lethal dose / MED)": 40}, {"smiles": "CN1CCN(C(c2ccccc2)c2ccc(Cl)cc2)CC1", "note": "(stereo not given) [CHLORCYCLIZINE]", "therapeutic safety margin (minimum lethal dose / MED)": 10}]}, {"system": "Rattus norvegicus", "test": "Hypolipidemic activity was measured as reduction in rat serum triglyceride after oral administration in male Wistar rats at 100 mg / (kg day)", "format": "functional", "conditions": "not given", "how_it_was_run": "as §1", "units": {"Reduction": "%"}, "values": [{"smiles": "Cc1cc(C(OCCN2CCCC2)c2ccc(C(C)C)cc2)sn1", "note": "(stereo not given)", "Reduction": 2}, {"smiles": "Cc1ccccc1C(c1nccn1C)N1CCN(C)CC1", "note": "(stereo not given)", "Reduction": 29}, {"smiles": "CCOC(=O)N1CCN(C(c2ccc(C(C)C)cc2)c2cc(C)ns2)CC1", "note": "(stereo not given)", "Reduction": 6}, {"smiles": "Cc1cnsc1C(c1ccccc1Cl)N1CCN(C)CC1", "note": "(stereo not given)", "Reduction": 90}, {"smiles": "Cc1cc(C(c2ccc(C(C)(C)C)cc2)N2CCN(C)CC2)sn1", "note": "(stereo not given)", "Reduction": 20}, {"smiles": "Cc1cc(C(c2cccc(C(F)(F)F)c2)N2CCN(C)CC2)sn1", "note": "(stereo not given)", "Reduction": 30}, {"smiles": "Cc1cc(C(c2ccc(C(C)C)cc2)N2CCOCC2)sn1", "note": "(stereo not given)", "Reduction": 10}, {"smiles": "CCOc1ccccc1C(c1cc(C)ns1)N1CCN(C)CC1", "note": "(stereo not given)", "Reduction": 35}, {"smiles": "Cc1cc(C(Nc2cccnc2)c2ccc(C(C)C)cc2)sn1", "note": "(stereo not given)", "Reduction": 5}, {"smiles": "Cc1cc(C(c2ccc(C)c(C)c2)N2CCN(C)CC2)sn1", "note": "(stereo not given)", "Reduction": 1}, {"smiles": "Cc1cc(C(c2ccc(C(C)C)cc2)N2CC(C)NC(C)C2)sn1", "note": "(stereo not given)", "Reduction": 32}, {"smiles": "Cc1cc(C(c2ccc(C(C)C)cc2)N2CCN(CCO)CC2)sn1", "note": "(stereo not given)", "Reduction": 73}, {"smiles": "CC(C)c1ccc(C(c2ccns2)N2CCN(CCO)CC2)cc1", "note": "(stereo not given)", "Reduction": 89}, {"smiles": "Cc1cc(C(c2ccc(F)cc2)N2CCN(C)CC2)sn1", "note": "(stereo not given)", "Reduction": 15}, {"smiles": "Cc1cnsc1C(c1ccc(CC(C)C)cc1)N1CCN(CCO)CC1", "note": "(stereo not given)", "Reduction": 97}, {"smiles": "Cc1cc(C(c2ccc(C(C)C)cc2)N2CCN(S(C)(=O)=O)CC2)sn1", "note": "(stereo not given)", "Reduction": 3}, {"smiles": "Cc1cc(C(c2ccc(C(C)C)cc2)N2CCN(C(=O)c3ccccc3)CC2)sn1", "note": "(stereo not given)", "Reduction": 16}, {"smiles": "Cc1cc(C(c2cccc([N+](=O)[O-])c2)N2CCN(C)CC2)sn1", "note": "(stereo not given)", "Reduction": 17}, {"smiles": "Cc1cc(C(c2ccc(OCc3ccccc3)cc2)N2CCN(C)CC2)sn1", "note": "(stereo not given)", "Reduction": 34}]}]}
